# Reference: ChEMBL document CHEMBL4422636, “Investigation of the structural requirements for N-methyl-D-aspartate receptor positive and negative allosteric modulators based on 2-naphthoic acid” (Eur J Med Chem, 2019)
# Activity calls are given as the source filed them. The rule behind the calls is not given here.
# Legend:
# [1] = target: Glutamate receptor ionotropic, NMDA 2B (Rattus norvegicus) (UniProt Q00960); test: Agonist activity at rat GluN2B expressed in Xenopus laevis oocytes assessed as effect on current response at holding potential -60 mV by two-electrode voltage clamp method relative to L-glutamate/glycine; format: cell-based
# In short: (§1)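 GluN1a with one GluN2 subunit; RNAs mixed 1:1–3 molar, 15–30 ng total injected into Xenopus oocytes, which were held in ND-96 at 17°C for 1–5 days. TEVC at −60 mV in 116 mM NaCl, 2 mM KCl, 0.3 mM BaCl2, 5 mM HEPES, pH 7.4. […] Reported as % of agonist-alone response, mean ± s.e.m., n≥4.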
# [2] = target: T1, Glutamate NMDA receptor; Grin1/Grin2c (Rattus norvegicus, UniProt P35439+Q00961); test: Positive allosteric modulation of rat GluN1/GluN2C expressed in Xenopus laevis oocytes assessed as potentiation of L-glutamate/glycine-induced current response at holding potential -60 mV by two-electrode voltage clamp method; format: cell-based
# In short: (§2)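 Oocytes injected with GluN1a plus GluN2A, 2B, 2C or 2D RNA (1:1–3 molar, 15–30 ng total) and kept in ND-96 at 17°C for 1–5 days. TEVC at −60 mV in HEPES-buffered NaCl/KCl/BaCl2 saline, pH 7.4. […] Curves were fitted to give EC50/IC50 and maximal potentiation or inhibition, mean ± s.e.m.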
# [3] = target: T2, Ionotropic glutamate receptor NMDA 1/2D (Rattus norvegicus, UniProt P35439+Q62645); test: Positive allosteric modulation of rat GluN1/GluN2D expressed in Xenopus laevis oocytes assessed as potentiation of L-glutamate/glycine-induced current response at holding potential -60 mV by two-electrode voltage clamp method; format: cell-based; in short: as §2
# [4] = target: Glutamate receptor ionotropic, NMDA 2B (Rattus norvegicus) (UniProt Q00960); test: Allosteric modulation of rat GluN2B expressed in Xenopus laevis oocytes assessed as L-glutamate/glycine-induced current response at 100 uM at holding potential -60 mV by two-electrode voltage clamp method relative to L-glutamate/glycine; format: cell-based; in short: as §1
# [5] = target: Glutamate receptor ionotropic, NMDA 2A (Rattus norvegicus) (UniProt Q00959); test: Allosteric modulation of rat GluN2A expressed in Xenopus laevis oocytes assessed as L-glutamate/glycine-induced current response at 100 uM at holding potential -60 mV by two-electrode voltage clamp method relative to L-glutamate/glycine; format: cell-based; in short: as §1
# [6] = Solubility of the compound at 100 uM; format: physicochemical
# In short: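 Compounds were inspected for visible precipitation at the concentrations used in the oocyte assays.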
# [7] = target: T3, Glutamate NMDA receptor; Grin1/Grin2a (Rattus norvegicus, UniProt P35439+Q00959); test: Positive allosteric modulation of rat GluN1/GluN2A expressed in Xenopus laevis oocytes assessed as potentiation of L-glutamate/glycine-induced current response at holding potential -60 mV by two-electrode voltage clamp method; format: cell-based; in short: as §2
# [8] = target: Glutamate receptor ionotropic, NMDA 2A (Rattus norvegicus) (UniProt Q00959); test: Positive allosteric modulation of rat GluN2A expressed in Xenopus laevis oocytes assessed as potentiation of L-glutamate/glycine-induced current response at holding potential -60 mV by two-electrode voltage clamp method relative to L-glutamate/glycine; format: cell-based; design: concentration or dose not given beside the values; in short: as §2
# [9] = target: Glutamate receptor ionotropic, NMDA 2C (Rattus norvegicus) (UniProt Q00961); test: Allosteric modulation of rat GluN2C expressed in Xenopus laevis oocytes assessed as L-glutamate/glycine-induced current response at 100 uM at holding potential -60 mV by two-electrode voltage clamp method relative to L-glutamate/glycine; format: cell-based; in short: as §1
# [10] = target: Glutamate receptor ionotropic, NMDA 2D (Rattus norvegicus) (UniProt Q62645); test: Allosteric modulation of rat GluN2D expressed in Xenopus laevis oocytes assessed as L-glutamate/glycine-induced current response at 100 uM at holding potential -60 mV by two-electrode voltage clamp method relative to L-glutamate/glycine; format: cell-based; in short: as §1
# [11] = target: Glutamate receptor ionotropic, NMDA 2C (Rattus norvegicus) (UniProt Q00961); test: Agonist activity at rat GluN2C expressed in Xenopus laevis oocytes assessed effect on current response at holding potential -60 mV by two-electrode voltage clamp method relative to L-glutamate/glycine; format: cell-based; in short: as §1
# [12] = target: Glutamate receptor ionotropic, NMDA 2D (Rattus norvegicus) (UniProt Q62645); test: Positive allosteric modulation of rat GluN2D expressed in Xenopus laevis oocytes assessed as potentiation of L-glutamate/glycine-induced current response at holding potential -60 mV by two-electrode voltage clamp method relative to L-glutamate/glycine; format: cell-based; design: concentration or dose not given beside the values; in short: as §2
# [13] = target: Glutamate receptor ionotropic, NMDA 2A (Rattus norvegicus) (UniProt Q00959); test: Agonist activity at rat GluN2A expressed in Xenopus laevis oocytes assessed effect on current response at holding potential -60 mV by two-electrode voltage clamp method relative to L-glutamate/glycine; format: cell-based; in short: as §1
# [14] = target: Glutamate receptor ionotropic, NMDA 2D (Rattus norvegicus) (UniProt Q62645); test: Agonist activity at rat GluN2D expressed in Xenopus laevis oocytes assessed as effect on current response at holding potential -60 mV by two-electrode voltage clamp method relative to L-glutamate/glycine; format: cell-based; in short: as §1
# [15] = target: Glutamate receptor ionotropic, NMDA 2C (Rattus norvegicus) (UniProt Q00961); test: Positive allosteric modulation of rat GluN2C expressed in Xenopus laevis oocytes assessed as potentiation of L-glutamate/glycine-induced current response at holding potential -60 mV by two-electrode voltage clamp method relative to L-glutamate/glycine; format: cell-based; design: concentration or dose not given beside the values; in short: as §2
# [16] = target: T3, Glutamate NMDA receptor; Grin1/Grin2a; test: Negative allosteric modulation of rat GluN1/GluN2A expressed in Xenopus laevis oocytes assessed as inhibition of L-glutamate/glycine-induced current response at holding potential -60 mV by two-electrode voltage clamp method; format: cell-based; in short: as §2
# [17] = target: Glutamate NMDA receptor; Grin1/Grin2b (Rattus norvegicus) (UniProt P35439+Q00960); test: Negative allosteric modulation of rat GluN1/GluN2B expressed in Xenopus laevis oocytes assessed as inhibition of L-glutamate/glycine-induced current response at holding potential -60 mV by two-electrode voltage clamp method relative to untreated control; format: cell-based; design: concentration or dose not given beside the values; in short: as §2
# [18] = target: T4, Glutamate NMDA receptor; Grin1/Grin2b (Rattus norvegicus, UniProt P35439+Q00960); test: Negative allosteric modulation of rat GluN1/GluN2B expressed in Xenopus laevis oocytes assessed as inhibition of L-glutamate/glycine-induced current response at holding potential -60 mV by two-electrode voltage clamp method; format: cell-based; in short: as §2
# [19] = target: Glutamate NMDA receptor; Grin1/Grin2c (Rattus norvegicus) (UniProt P35439+Q00961); test: Negative allosteric modulation of rat GluN1/GluN2C expressed in Xenopus laevis oocytes assessed as inhibition of L-glutamate/glycine-induced current response at holding potential -60 mV by two-electrode voltage clamp method relative to untreated control; format: cell-based; design: concentration or dose not given beside the values; in short: as §2
# [20] = target: Ionotropic glutamate receptor NMDA 1/2D (Rattus norvegicus) (UniProt P35439+Q62645); test: Negative allosteric modulation of rat GluN1/GluN2D expressed in Xenopus laevis oocytes assessed as inhibition of L-glutamate/glycine-induced current response at holding potential -60 mV by two-electrode voltage clamp method relative to untreated control; format: cell-based; design: concentration or dose not given beside the values; in short: as §2
# [21] = target: T2, Ionotropic glutamate receptor NMDA 1/2D; test: Negative allosteric modulation of rat GluN1/GluN2D expressed in Xenopus laevis oocytes assessed as inhibition of L-glutamate/glycine-induced current response at holding potential -60 mV by two-electrode voltage clamp method; format: cell-based; in short: as §2
# [22] = target: Glutamate NMDA receptor; Grin1/Grin2a (Rattus norvegicus) (UniProt P35439+Q00959); test: Negative allosteric modulation of rat GluN1/GluN2A expressed in Xenopus laevis oocytes assessed as inhibition of L-glutamate/glycine-induced current response at holding potential -60 mV by two-electrode voltage clamp method relative to untreated control; format: cell-based; design: concentration or dose not given beside the values; in short: as §2
# [23] = target: T1, Glutamate NMDA receptor; Grin1/Grin2c; test: Negative allosteric modulation of rat GluN1/GluN2C expressed in Xenopus laevis oocytes assessed as inhibition of L-glutamate/glycine-induced current response at holding potential -60 mV by two-electrode voltage clamp method; format: cell-based; in short: as §2
# [24] = target: T4, Glutamate NMDA receptor; Grin1/Grin2b; test: Positive allosteric modulation of rat GluN1/GluN2B expressed in Xenopus laevis oocytes assessed as potentiation of L-glutamate/glycine-induced current response at holding potential -60 mV by two-electrode voltage clamp method; format: cell-based; in short: as §2
# [25] = target: Glutamate receptor ionotropic, NMDA 2B (Rattus norvegicus) (UniProt Q00960); test: Positive allosteric modulation of rat GluN2B expressed in Xenopus laevis oocytes assessed as potentiation of L-glutamate/glycine-induced current response at holding potential -60 mV by two-electrode voltage clamp method relative to L-glutamate/glycine; format: cell-based; in short: as §2
Structure (SMILES),Activity [1],EC50 [2],EC50 [3],Activity [4],Activity [5],solubility [6],EC50 [7],Activity [8],Activity [9],Activity [10],Activity [11],Activity [12],Activity [13],Activity [14],Activity [15],IC50 [16],Activity [17],IC50 [18],Activity [19],Activity [20],further results
CCCCCc1ccc2cc(C(=O)O)ccc2c1,inactive,113 µM,61 µM,102%,131%,Soluble,26.7 µM,39%,126%,110%,inactive,17.3%,inactive,inactive,42.7%,–,–,–,–,–,–
O=C(O)c1cc2cc(/C=C/c3cccc([N+](=O)[O-])c3)ccc2cc1O,–,–,–,28.8%,50.5%,Soluble,–,–,24.4%,30.7%,–,–,–,–,–,9.7 µM,66.3%,9.2 µM,74.4%,70%,IC50 [21]: 1.4 µM; Activity [22]: 49.7%; IC50 [23]: 7.9 µM
O=C(O)c1ccc2cc(CCCC3CCCC3)ccc2c1,inactive,22.4 µM,34.7 µM,175%,136%,Soluble,7.5 µM,38.4%,171%,161%,inactive,65.6%,inactive,inactive,105%,–,–,–,–,–,EC50 [24]: 27 µM; Activity [25]: 61.9%
CC(C)CCCc1ccc2cc(C(=O)O)c(C(=O)O)cc2c1,inactive,–,–,88%,92%,Soluble,–,–,47%,24%,inactive,–,inactive,inactive,–,–,–,–,–,–,–
O=C(O)c1cc2cc(-c3ccccc3)ccc2cc1O,–,–,–,49.9%,28.4%,Soluble,–,–,26.1%,26.1%,–,–,–,–,–,11 µM,56.8%,97.8 µM,106%,98.6%,IC50 [21]: 49.6 µM; Activity [22]: 71.5%; IC50 [23]: 41.8 µM
CCCCOc1ccc2cc(C(=O)O)ccc2c1,inactive,–,–,46%,55%,Soluble,–,–,63%,57%,inactive,–,inactive,inactive,–,–,–,–,–,–,–
